ChEMBL document CHEMBL1781898, “Orally active achiral N-hydroxyformamide inhibitors of ADAM-TS4 (aggrecanase-1) and ADAM-TS5 (aggrecanase-2) for the treatment of osteoarthritis” (Bioorg Med Chem Lett, 2011)

Experiments:
[1] = target: T1, A disintegrin and metalloproteinase with thrombospondin motifs 5 (Homo sapiens, UniProt Q9UNA0); assay: Inhibition of ADAMTS-5 assessed as substrate cleavage after 16 hrs by fluorescence assay
T1 sequence (Q9UNA0 whole entry): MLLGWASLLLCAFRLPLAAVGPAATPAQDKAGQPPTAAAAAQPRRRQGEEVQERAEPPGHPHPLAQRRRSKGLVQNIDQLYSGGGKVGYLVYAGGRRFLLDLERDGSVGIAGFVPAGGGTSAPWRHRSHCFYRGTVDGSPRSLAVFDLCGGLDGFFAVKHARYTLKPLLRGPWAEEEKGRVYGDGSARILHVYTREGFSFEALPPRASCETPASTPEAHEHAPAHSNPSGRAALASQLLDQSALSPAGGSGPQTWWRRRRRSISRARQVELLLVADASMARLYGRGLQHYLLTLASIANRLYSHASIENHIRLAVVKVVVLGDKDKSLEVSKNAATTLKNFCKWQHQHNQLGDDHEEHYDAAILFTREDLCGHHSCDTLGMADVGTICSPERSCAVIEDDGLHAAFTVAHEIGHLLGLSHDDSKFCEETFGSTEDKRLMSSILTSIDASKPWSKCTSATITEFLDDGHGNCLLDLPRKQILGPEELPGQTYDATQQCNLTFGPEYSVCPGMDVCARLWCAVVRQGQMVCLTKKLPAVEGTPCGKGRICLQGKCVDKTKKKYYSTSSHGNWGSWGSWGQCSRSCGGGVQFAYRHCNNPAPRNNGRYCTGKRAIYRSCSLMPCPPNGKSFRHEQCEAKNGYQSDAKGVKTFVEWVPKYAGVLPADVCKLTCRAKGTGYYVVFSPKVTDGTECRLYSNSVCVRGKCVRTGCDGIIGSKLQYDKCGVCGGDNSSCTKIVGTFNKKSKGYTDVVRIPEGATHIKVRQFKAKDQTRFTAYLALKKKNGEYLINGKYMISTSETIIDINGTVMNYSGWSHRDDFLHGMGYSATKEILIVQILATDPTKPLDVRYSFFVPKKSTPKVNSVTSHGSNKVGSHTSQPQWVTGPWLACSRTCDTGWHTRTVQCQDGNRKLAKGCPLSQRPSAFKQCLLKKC
In short: (§1)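 Enzyme inhibition IC50s derived from at least six measurements, standard errors normally <5% within an assay; a standard compound run to keep assay-to-assay variability within twofold.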

[2] = target: Collagenase 3 (Homo sapiens, UniProt P45452); assay: Inhibition of recombinant human MMP-13 assessed as substrate cleavage after 20 hrs by fluorescence assay; in short: as §1
[3] = target: Matrix metalloproteinase-9 (Homo sapiens, UniProt P14780); assay: Inhibition of recombinant human MMP-9 assessed as substrate cleavage after 20 hrs by fluorescence assay; in short: as §1
[4] = Intrinsic clearance in human liver microsomes; format: ADME, Microsome
In short: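 Human liver microsome metabolism; intrinsic clearance expressed as μL/min/mg, reported as mean of eight separate experiments.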

[5] = Volume of distribution at steady state in rat at 2 mg/kg, iv; format: ADME, organism-based; parameters: dose 2 mg/kg, route intravenous; settings: in vivo, read-out: Vdss
In short: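 Rat iv PK: 2 mg/kg iv, n = 2 animals; clearance, half-life and Vdss determined.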

[6] = Lipophilicity, log D of the compound; format: physicochemical; settings: octanol/water
[7] = Thermodynamic solubility of the compound in phosphate buffer at pH 7.4 after 24 hrs; format: physicochemical; settings: read-out: Therm_solubility
[8] = Clearance in mouse; format: ADME, organism-based; settings: in vivo
[9] = Half life in rat at 2 mg/kg, iv and 3 to 10 mg/kg, po; format: ADME, organism-based; settings: in vivo
[10] = Volume of distribution at steady state in rat at 2 mg/kg, iv and 3 to 10 mg/kg, po; format: ADME, organism-based; settings: in vivo, read-out: Vdss
[11] = Oral bioavailability in mouse; format: ADME, organism-based; settings: in vivo
[12] = Oral bioavailability in rat; format: ADME, organism-based; settings: in vivo
[13] = Oral bioavailability in dog; format: ADME, organism-based, Canis lupus familiaris; settings: in vivo
[14] = Inhibition of aggrecanase activity in human late stage diseased osteoarthritis cartilage explant assessed as inhibition of aggrecan degradation measuring ARGSVIL neo-peptide release
[15] = Absolute bioavailability in dog; format: ADME, organism-based, Canis lupus familiaris; settings: in vivo
[16] = target: Cytochrome P450 2D6 (Homo sapiens, UniProt P10635); assay: Inhibition of CYP2D6; format: ADME
In short: (§2)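 Inhibition of cytochrome P450 isoforms 1A2, 2C9, 2C19, 2D6 and 3A4, reported as pIC50.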

[17] = target: Cytochrome P450 2C19 (Homo sapiens, UniProt P33261); assay: Inhibition of CYP2C19; format: ADME; in short: as §2
Chain of Cytochrome P450 2C19 (P33261 whole entry): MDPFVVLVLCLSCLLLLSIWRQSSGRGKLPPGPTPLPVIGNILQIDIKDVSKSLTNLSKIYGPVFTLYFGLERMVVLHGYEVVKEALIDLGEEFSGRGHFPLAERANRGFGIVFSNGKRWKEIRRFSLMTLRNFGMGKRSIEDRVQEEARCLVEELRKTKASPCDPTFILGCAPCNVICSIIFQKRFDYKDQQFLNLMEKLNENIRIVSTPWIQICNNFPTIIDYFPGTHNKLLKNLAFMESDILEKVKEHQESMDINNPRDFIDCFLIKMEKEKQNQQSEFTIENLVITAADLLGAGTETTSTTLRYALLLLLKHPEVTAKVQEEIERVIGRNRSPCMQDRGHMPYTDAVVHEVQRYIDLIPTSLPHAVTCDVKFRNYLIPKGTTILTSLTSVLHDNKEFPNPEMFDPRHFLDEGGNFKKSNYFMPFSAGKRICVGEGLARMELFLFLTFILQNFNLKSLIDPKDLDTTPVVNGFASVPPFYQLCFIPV

Chain of Cytochrome P450 2D6 (P10635 whole entry, canonical isoform): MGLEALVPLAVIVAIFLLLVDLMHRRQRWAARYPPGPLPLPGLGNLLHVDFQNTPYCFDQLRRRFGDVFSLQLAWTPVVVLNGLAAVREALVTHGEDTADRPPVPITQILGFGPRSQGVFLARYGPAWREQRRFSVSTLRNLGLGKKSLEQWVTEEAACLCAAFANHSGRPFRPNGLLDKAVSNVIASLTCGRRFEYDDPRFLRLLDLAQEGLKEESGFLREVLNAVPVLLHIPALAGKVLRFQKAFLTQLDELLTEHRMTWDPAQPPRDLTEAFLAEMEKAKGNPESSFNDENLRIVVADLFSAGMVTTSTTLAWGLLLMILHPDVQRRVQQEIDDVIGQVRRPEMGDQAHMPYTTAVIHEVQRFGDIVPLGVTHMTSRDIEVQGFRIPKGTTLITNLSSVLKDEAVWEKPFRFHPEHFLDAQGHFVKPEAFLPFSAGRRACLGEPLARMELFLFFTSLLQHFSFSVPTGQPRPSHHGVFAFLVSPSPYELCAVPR
Chain of Matrix metalloproteinase-9 (P14780 whole entry): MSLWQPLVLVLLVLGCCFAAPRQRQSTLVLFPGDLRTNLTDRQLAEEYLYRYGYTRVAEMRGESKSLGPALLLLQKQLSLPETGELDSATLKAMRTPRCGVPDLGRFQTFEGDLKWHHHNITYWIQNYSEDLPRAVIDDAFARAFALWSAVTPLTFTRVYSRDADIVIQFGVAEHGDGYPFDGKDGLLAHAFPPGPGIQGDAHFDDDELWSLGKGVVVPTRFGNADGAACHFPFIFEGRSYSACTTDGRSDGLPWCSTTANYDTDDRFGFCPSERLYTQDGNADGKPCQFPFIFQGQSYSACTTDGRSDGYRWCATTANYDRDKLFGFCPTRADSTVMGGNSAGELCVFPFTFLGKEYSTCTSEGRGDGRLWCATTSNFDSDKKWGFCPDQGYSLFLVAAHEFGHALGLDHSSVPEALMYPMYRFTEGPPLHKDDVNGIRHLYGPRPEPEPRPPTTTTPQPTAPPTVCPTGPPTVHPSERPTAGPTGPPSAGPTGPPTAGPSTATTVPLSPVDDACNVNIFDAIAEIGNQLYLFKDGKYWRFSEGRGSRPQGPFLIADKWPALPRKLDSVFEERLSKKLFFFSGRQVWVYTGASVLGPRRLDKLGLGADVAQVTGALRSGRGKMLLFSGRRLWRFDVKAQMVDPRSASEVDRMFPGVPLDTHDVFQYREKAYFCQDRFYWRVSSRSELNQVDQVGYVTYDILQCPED

IC50 [1]: 860 nM | IC50 [2]: > 31000 nM | IC50 [3]: > 25000 nM | microsomal CLint [4]: 3.1 µL/min/mg | Vd [5]: 3 L/kg | logD [6]: 0.9 | solubility thermodynamic at 24 h [7]: > 1000 µM | clearance [8]: 30 mL/min/kg | half-life [9]: 8.9 h | Vd [10]: 3 L/kg | bioavailability [11]: 54% | bioavailability [12]: 45% | bioavailability [13]: 52% | IC50 [14]: 150 nM | bioavailability [15]: 52% | inhibition (INH) [16]: Not Active | inhibition (INH) [17]: Not Active
SMILES: Cc1noc(C)c1CCC1CCN(S(=O)(=O)CC2(N(O)C=O)CCOCC2)CC1
